According to ChEMBL document CHEMBL5352499, “Differentiating Inhibition Selectivity and Binding Affinity of Isocitrate Dehydrogenase 1 Variant Inhibitors” (J Med Chem, 2023):
Values belong to the compound of their own block, whether it stands above or below them. Calls of active or inactive are those of the source. No cut-off for these calls is given here.

Legend:
[1] = biological target: T1, Isocitrate dehydrogenase [NADP] cytoplasmic (Homo sapiens, UniProt O75874, R132H); experiment: Inhibition of recombinant IDH1 R132H mutant (unknown origin) expressed in Escherichia coli BL21(DE3) pLysS cells using 2OG as substrate assessed as 2OG conversion to 2HG incubated for 60 mins in presence of NADPH by spectrophotometric analysis
T1 sequence (O75874 2-414 R132H limits assumed): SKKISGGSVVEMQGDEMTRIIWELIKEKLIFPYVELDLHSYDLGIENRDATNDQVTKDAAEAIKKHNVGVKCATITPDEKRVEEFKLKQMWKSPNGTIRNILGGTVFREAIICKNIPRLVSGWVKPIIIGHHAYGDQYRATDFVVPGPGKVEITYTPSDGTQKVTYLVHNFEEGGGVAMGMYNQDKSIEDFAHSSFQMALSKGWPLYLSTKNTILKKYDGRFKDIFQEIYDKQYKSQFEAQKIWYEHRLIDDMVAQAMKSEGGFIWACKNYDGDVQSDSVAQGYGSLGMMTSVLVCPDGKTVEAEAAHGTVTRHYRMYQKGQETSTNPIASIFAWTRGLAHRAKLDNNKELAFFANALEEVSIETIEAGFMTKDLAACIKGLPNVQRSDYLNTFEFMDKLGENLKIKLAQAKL

[2] = Selectivity index, ratio of IC50 for recombinant wildtype IDH1 expressed in Escherichia coli BL21(DE3) pLysS cells to IC50 for recombinant IDH1 R132H mutant (unknown origin) expressed in Escherichia coli BL21(DE3) pLysS cells
[3] = biological target: T2, Isocitrate dehydrogenase [NADP] cytoplasmic (Homo sapiens, UniProt O75874); conditions: dose 3-100 µM
T2 sequence (O75874 whole entry): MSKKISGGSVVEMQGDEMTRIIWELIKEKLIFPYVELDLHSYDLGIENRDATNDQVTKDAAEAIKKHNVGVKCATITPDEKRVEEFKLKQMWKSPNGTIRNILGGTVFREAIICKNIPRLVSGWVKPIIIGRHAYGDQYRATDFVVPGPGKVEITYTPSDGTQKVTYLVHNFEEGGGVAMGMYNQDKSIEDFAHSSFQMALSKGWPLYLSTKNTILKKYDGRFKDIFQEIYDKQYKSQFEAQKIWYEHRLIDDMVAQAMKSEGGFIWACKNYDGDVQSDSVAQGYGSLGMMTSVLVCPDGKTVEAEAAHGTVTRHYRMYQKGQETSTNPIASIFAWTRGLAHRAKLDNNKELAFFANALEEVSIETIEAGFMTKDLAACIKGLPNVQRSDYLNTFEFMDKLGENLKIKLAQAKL

[4] = system: Isocitrate dehydrogenase [NADP] cytoplasmic (Homo sapiens), O75874 [R132H]; conditions: dose 3-100 µM
Sequence of Isocitrate dehydrogenase [NADP] cytoplasmic (Homo sapiens), O75874 [R132H] (O75874 whole entry R132H): as the sequence (O75874 whole entry) above, with R132H counted along it

[5] = biological target: T1, Isocitrate dehydrogenase [NADP] cytoplasmic; experiment: Binding affinity to human recombinant IDH1 R132H mutant expressed in Escherichia coli BL21(DE3) pLysS cells assessed as dissociation constant by non-denaturing mass spectroscopic analysis
[6] = system: Isocitrate dehydrogenase [NADP] cytoplasmic (Homo sapiens), O75874 [R132H]; conditions: dose 42.0 µM
[7] = biological target: T2, Isocitrate dehydrogenase [NADP] cytoplasmic; experiment: Binding affinity to human recombinant IDH1 expressed in Escherichia coli BL21(DE3) pLysS cells assessed as dissociation constant by non-denaturing mass spectroscopic analysis
[8] = biological target: T2, Isocitrate dehydrogenase [NADP] cytoplasmic; experiment: Binding affinity to recombinant wildtype IDH1 (unknown origin) expressed in Escherichia coli BL21(DE3) pLysS cells incubated in presence of MgCl2 by NMR analysis
[9] = system: Isocitrate dehydrogenase [NADP] cytoplasmic (Homo sapiens), O75874 [R132H]; experiment: Binding affinity to recombinant IDH1 R132H mutant (unknown origin) expressed in Escherichia coli BL21(DE3) pLysS cells incubated in presence of MgCl2 by NMR analysis
[10] = biological target: T2, Isocitrate dehydrogenase [NADP] cytoplasmic; experiment: Binding affinity to recombinant IDH1 (unknown origin) expressed in Escherichia coli BL21(DE3) pLysS cells incubated in presence of MgCl2 by ITC assay
How it was run: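 Homodimeric wt IDH1 in 50 mM tris–HCl, pH 7.5; cell 40 μM protein (4% v/v DMSO), titrant 200 or 400 μM compound (2% or 4% DMSO). 25 °C, stirring 750 rpm, 19 injections (0.4 μL then 18 × 2.0 μL, 150 s apart); thermodynamic parameters fitted from the heats.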

[11] = system: Isocitrate dehydrogenase [NADP] cytoplasmic (Homo sapiens), O75874 [R132H]; experiment: Binding affinity to recombinant IDH1 R132H mutant (unknown origin) expressed in Escherichia coli BL21(DE3) pLysS cells incubated in presence of MgCl2 by ITC assay
How it was run: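 IDH1 R132H homodimer in 50 mM tris–HCl, pH 7.5; 40 μM protein in cell (4% v/v DMSO) titrated at 25 °C with 200 or 400 μM compound (2% or 4% DMSO), 19 injections (0.4 μL, then 2.0 μL × 18, 150 s spacing), 750 rpm; thermodynamic parameters from fitted isotherm.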

IC50 [1]: 0.073 µM | ΔTm [3]: 8.1 °C | ΔTm [4]: 6.6 °C
SMILES: Cc1ccccc1C(C(=O)NC1CCCCC1)N(C(=O)Cn1cnc2ccccc21)c1cccc(F)c1 (stereo not drawn)
Ratio IC50 [2]: > 556

Kd [5]: 98 µM
SMILES: Cc1ccccc1C(C(=O)NC1CCCCC1)N(C(=O)Cn1ccnc1C)c1cccc(F)c1 (stereo not drawn)

ΔTm [4]: 11.7 °C | ΔTm [6]: 11.2 °C
SMILES: CC(=O)N1CCN(Cc2ccc([C@H](C)Nc3nccc(N4C(=O)OC[C@@H]4C(C)C)n3)cc2)CC1

Kd [7]: 24 µM | Kd [5]: 23 µM | Activity [8]: Active | Activity [9]: Active | Activity [10]: Active | Activity [11]: Active
SMILES: COc1c(C)cc(NC(=O)c2nn(Cc3ccc(F)cc3)c3c2CN(C(=O)c2ccc[nH]2)C[C@]3(C)C(N)=O)cc1C
